The results in this text go back to PMC10052233 (JACS Au, 2023).

Assay [1] addresses T1, di-Zn-NDM-1 (Klebsiella pneumoniae, UniProt C7C422). Put plainly: 1H-15N TROSY-HSQC and 19F NMR titration of di-Zn-NDM-1 with inhibitors. The note with it: di-Zn-NDM-1, 298 K. The format is binding.
Assay [2] has as its target T1, di-Zn-NDM-1. Briefly: 19F NMR titration, dissociation constant with di-Zn-NDM-1. Type of assay: binding. In outline: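 NDM-1 (residues 36−270) carrying a C-terminal His6 tag, expressed in E. coli BL21 (DE3) and purified by Ni2+-affinity and size-exclusion chromatography. di-Zn protein, 0.1−0.3 mM, titrated with test compound at ratios chosen so the protein was mostly bound. 19F spectra recorded at each ratio. Kd derived from titration of the residue Y229 signal.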

For assay [3], the target named is T2, apo-NDM-1 (Klebsiella pneumoniae, UniProt C7C422). Briefly: 1H-15N TROSY-HSQC and 19F NMR titration of apo-NDM-1 with inhibitors. Type of assay: binding. The note with it: apo-NDM-1, 298 K.
T2 sequence (C7C422 36-270): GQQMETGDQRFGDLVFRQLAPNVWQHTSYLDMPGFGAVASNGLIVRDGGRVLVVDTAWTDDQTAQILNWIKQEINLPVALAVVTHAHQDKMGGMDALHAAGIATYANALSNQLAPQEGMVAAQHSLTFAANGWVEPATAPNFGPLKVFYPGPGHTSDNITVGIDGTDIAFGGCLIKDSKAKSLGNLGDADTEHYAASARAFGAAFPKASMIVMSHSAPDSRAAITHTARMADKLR
Assay [4] deals with T1, di-Zn-NDM-1. Put plainly: Thermal stability by circular dichroism, di-Zn-NDM-1.
Assay [5] deals with T2, apo-NDM-1. Put plainly: Thermal stability by circular dichroism, apo-NDM-1. The note with it: CD, ellipticity at 208 nm; apo-NDM-1 alone 46.1 °C.

T1 sequence (C7C422 36-270): as above

Broadly, the Kd is the free concentration of one partner at which half of the binding sites on the other are occupied at equilibrium, for simple one-to-one binding. On to `O[C@@H](CS)[C@@H](O)CS` (racemic) [DTT, dithiothreitol], for which the “changes of 1H-15N TROSY-HSQC / 19F spectra upon titration” value at di-Zn-NDM-1 [1] was “large chemical shift changes”; at apo-NDM-1 [3] it was “No changes”. On di-Zn-NDM-1 [2], this compound came in with a Kd of 30 µM.

For `OCC(S)CS` (stereo not drawn) [2,3-dimercapto-1-propanol], the “changes of 1H-15N TROSY-HSQC / 19F spectra upon titration” value on di-Zn-NDM-1 [1] is recorded as “large chemical shift changes”; at apo-NDM-1 [3], “No changes”. Further, the affinity on di-Zn-NDM-1 [2], expressed as Kd, was 712 µM.

With `CC(CS)C(=O)O` (stereo not drawn) [3-mercaptoisobutyric acid], the “changes of 1H-15N TROSY-HSQC / 19F spectra upon titration” value at di-Zn-NDM-1 [1] is on record as “large chemical shift changes”; on apo-NDM-1 [3] it was “No changes”.

For `c1ccc(CN(Cc2ccccn2)Cc2ccccn2)nc1` [TPA, tris-picolylamine], the figures for the “changes of 1H-15N TROSY-HSQC / 19F spectra upon titration” value at di-Zn-NDM-1 [1] and at apo-NDM-1 [3] were “significant changes” and “only minute chemical shift changes”, respectively.

Take `N[C@@H](C(=O)N[C@@H]1C(=O)N2C(C(=O)O)=C(Cl)CS[C@H]12)c1ccccc1` [cefaclor]: the “changes of 1H-15N TROSY-HSQC / 19F spectra upon titration” value at di-Zn-NDM-1 [1] and at apo-NDM-1 [3] was “almost all of the cross-peaks in the 2D TROSY-HSQC spectra disappear” each time.

Regarding `O=C(O)c1cc[c]([Hg][Cl])cc1` [chloromercuribenzoic acid, 4-chloromercuribenzoic acid], the “changes of 1H-15N TROSY-HSQC / 19F spectra upon titration” value on di-Zn-NDM-1 [1] and on apo-NDM-1 [3] was “almost all of the cross-peaks in the 2D TROSY-HSQC spectra disappear” throughout.

For `O=C(O)c1cccc(C(=O)O)n1` [dipicolinic acid], the figures for the “changes of 1H-15N TROSY-HSQC / 19F spectra upon titration” value on di-Zn-NDM-1 [1] and on apo-NDM-1 [3] were “significant changes” and “only minute chemical shift changes”, respectively.

Regarding `O=c1c2ccccc2[se]n1-c1ccccc1` [ebselen], the “Tm of ebselen-bound di-Zn-NDM-1” value on di-Zn-NDM-1 [4] (CD, ellipticity at 208 nm, di-Zn-NDM-1 alone 53.9 °C) was 48.4 °C. Besides, the “Tm lower than that of di-Zn-NDM-1” value at di-Zn-NDM-1 [4] (ebselen-bound di-Zn-NDM-1 vs di-Zn-NDM-1) is “about 5.5 °C”. In addition, the “changes of 1H-15N TROSY-HSQC / 19F spectra upon titration” value at di-Zn-NDM-1 [1] and at apo-NDM-1 [3] was “almost all of the cross-peaks in the 2D TROSY-HSQC spectra disappear” throughout. Further, on apo-NDM-1 [5], the “Tm of ebselen-bound apo-NDM-1” value stood at 46.1 °C.

Consider `c1cnc2c(c1)ccc1cccnc12` [phenanthroline], for which the entries for the “changes of 1H-15N TROSY-HSQC / 19F spectra upon titration” value on di-Zn-NDM-1 [1] and at apo-NDM-1 [3] were “significant changes” and “only minute chemical shift changes”, respectively.

Consider `O=C(O)CNC(=O)C(CS)Cc1ccccc1` (stereo not drawn) [thiorphan], for which the “changes of 1H-15N TROSY-HSQC / 19F spectra upon titration” value at di-Zn-NDM-1 [1] was “large chemical shift changes”; at apo-NDM-1 [3], “No changes”.

As for `CC(S)C(=O)NCC(=O)O` (stereo not drawn) [tiopronin], the entries for the “changes of 1H-15N TROSY-HSQC / 19F spectra upon titration” value at di-Zn-NDM-1 [1] and on apo-NDM-1 [3] were “large chemical shift changes” and “No changes”, respectively. The compound also registered a Kd at di-Zn-NDM-1 [2] of 121 µM.

colloidal bismuth subcitrate [CBS]: the “changes of 1H-15N TROSY-HSQC / 19F spectra upon titration” value at di-Zn-NDM-1 [1] is “no changes”; at apo-NDM-1 [3] it was “shifted significantly”.
